According to ChEMBL document CHEMBL1121485, “Antiestrogens. Synthesis and evaluation of mammary tumor inhibiting activity of 1,1,2,2-tetraalkyl-1,2 -diphenylethanes” (1980):

Species on record: Mus musculus
Test: Inhibition of estrone-stimulated uterine growth in mice at 25 ug
For `CC(=O)Oc1ccc(C(C)(C)C(C)(C)c2ccc(OC(C)=O)c(OC(C)=O)c2)cc1OC(C)=O`, the Inhibition was 13.5%.

The compounds below were run against T1, Estrogen receptor (Mus musculus) (UniProt O08537+P19785) (assay: Anti-uterotrophic effect in mice as uterus dry weight(mg) compared to body weight(g) at 10 ug/day dose).
T1 sequence (O08537 whole entry, looked up): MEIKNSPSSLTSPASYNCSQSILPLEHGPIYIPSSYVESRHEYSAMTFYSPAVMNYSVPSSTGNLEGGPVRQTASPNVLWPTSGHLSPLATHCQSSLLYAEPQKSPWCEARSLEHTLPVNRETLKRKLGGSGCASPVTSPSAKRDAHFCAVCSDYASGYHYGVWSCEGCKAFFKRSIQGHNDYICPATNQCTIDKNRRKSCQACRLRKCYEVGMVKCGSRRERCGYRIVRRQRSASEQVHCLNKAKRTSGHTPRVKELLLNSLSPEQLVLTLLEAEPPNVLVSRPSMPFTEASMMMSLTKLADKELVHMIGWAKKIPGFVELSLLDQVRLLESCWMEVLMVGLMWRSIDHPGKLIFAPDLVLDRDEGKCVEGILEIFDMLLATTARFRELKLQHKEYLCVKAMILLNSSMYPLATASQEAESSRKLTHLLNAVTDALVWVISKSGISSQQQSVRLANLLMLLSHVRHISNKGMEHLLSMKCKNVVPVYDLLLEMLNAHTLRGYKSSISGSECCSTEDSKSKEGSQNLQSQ
T1 sequence (P19785 whole entry, looked up): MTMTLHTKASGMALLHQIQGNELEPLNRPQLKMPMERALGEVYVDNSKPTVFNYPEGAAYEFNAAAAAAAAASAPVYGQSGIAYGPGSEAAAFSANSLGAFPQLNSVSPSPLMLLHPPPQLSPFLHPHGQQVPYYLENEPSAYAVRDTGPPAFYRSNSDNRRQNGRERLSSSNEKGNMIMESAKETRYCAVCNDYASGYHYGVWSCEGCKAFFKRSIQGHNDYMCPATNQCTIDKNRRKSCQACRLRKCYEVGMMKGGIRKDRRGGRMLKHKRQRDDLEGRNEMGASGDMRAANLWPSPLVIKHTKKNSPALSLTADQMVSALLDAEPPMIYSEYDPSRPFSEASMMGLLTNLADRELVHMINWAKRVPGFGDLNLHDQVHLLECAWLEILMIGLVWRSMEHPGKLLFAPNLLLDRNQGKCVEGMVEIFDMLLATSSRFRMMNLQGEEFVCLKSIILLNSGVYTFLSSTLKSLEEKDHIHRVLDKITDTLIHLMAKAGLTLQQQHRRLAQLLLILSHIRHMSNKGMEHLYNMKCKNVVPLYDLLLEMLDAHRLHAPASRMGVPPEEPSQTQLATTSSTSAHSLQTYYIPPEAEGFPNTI
Assay type: functional, tissue-based
Procedure, shortened: (§1)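 Mice aged 20 days at start, dosed sc once daily for 3 days (0.1 mL injections, arachis oil vehicle); vehicle-only control group. Killed 24 h after last dose; body weight recorded; uteri fixed in Bouin's solution 12 h, trimmed of connective tissue, washed with saturated alcoholic LiCl, dried 100 °C for 24 h, then weighed.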
`CC(C)(c1cc(O)cc(O)c1)C(C)(C)c1cc(O)cc(O)c1` gave an Effect of 30.6. Compound `CC(=O)Oc1ccc(C(C)(C)C(C)(C)c2ccc(OC(C)=O)c(OC(C)=O)c2)cc1OC(C)=O` has an Effect of 37.8.

What follows are compounds tested against T1, Estrogen receptor (Mus musculus) (assay: Uterotrophic effect in mice as uterus dry weight(mg) compared to body weight(g) at 100 ug/day dose).
Assay type: functional, tissue-based
Procedure, shortened: as §1
`CC(C)(c1cc(O)cc(O)c1)C(C)(C)c1cc(O)cc(O)c1` showed an Effect of 8.5.

Species on record: Mus musculus
Test: Inhibition of estrone-stimulated uterine growth in mice at 100 ug
Work on `CC(=O)Oc1ccc(C(C)(C)C(C)(C)c2ccc(OC(C)=O)c(OC(C)=O)c2)cc1OC(C)=O` yielded an Inhibition of 0.3%.

These compounds were tested against T2, Estrogen receptor (Bos taurus) (UniProt Q9XSB5+P49884) (assay: Ratio of association constants for estradiol and compound in estrogen receptor binding assay).
Assay type: protein assay
`CCC(c1cccc(O)c1)C(CC)c1cccc(O)c1` (stereo not drawn) showed an RAC of 0.048. Compound `CC(C)(c1cc(O)cc(O)c1)C(C)(C)c1cc(O)cc(O)c1` has an RAC of 4e-05. `CC(=O)Oc1ccc(C(C)(C)C(C)(C)c2ccc(OC(C)=O)c(OC(C)=O)c2)cc1OC(C)=O` was tested, and the RAC was 0.00021.

Each compound was assayed against T1, Estrogen receptor (Mus musculus) (assay: Uterotrophic effect in mice as uterus dry weight(mg) compared to body weight(g) at 250 ug/day dose).
Assay type: functional, tissue-based
Procedure, shortened: as §1
In the case of `CC(=O)Oc1ccc(C(C)(C)C(C)(C)c2ccc(OC(C)=O)c(OC(C)=O)c2)cc1OC(C)=O`, the Effect is reported as 14.2.

Species on record: Mus musculus
Test: Inhibition of estrone-stimulated uterine growth in mice at 10 ug
Work on `CC(C)(c1cc(O)cc(O)c1)C(C)(C)c1cc(O)cc(O)c1` yielded an Inhibition of 11.7%. With `CC(=O)Oc1ccc(C(C)(C)C(C)(C)c2ccc(OC(C)=O)c(OC(C)=O)c2)cc1OC(C)=O` the Inhibition was 13.3%.

What follows are compounds tested against T1, Estrogen receptor (Mus musculus) (assay: Uterotrophic effect in mice as uterus dry weight(mg) compared to body weight(g) at 500 ug/day dose).
Assay type: functional, tissue-based
Procedure, shortened: as §1
`CC(C)(c1cc(O)cc(O)c1)C(C)(C)c1cc(O)cc(O)c1` was tested, and the Effect was 14.3.

These compounds were tested against T2, Estrogen receptor (Bos taurus) (assay: Relative binding affinity for Estrogen receptor compared to 17-beta-estradiol).
Assay type: protein assay
Work on `CCC(c1cccc(O)c1)C(CC)c1cccc(O)c1` (stereo not drawn) yielded an RA of 0.052. Compound `CC(C)(c1cc(O)cc(O)c1)C(C)(C)c1cc(O)cc(O)c1` has an RA of 4.3e-05. For `CC(=O)Oc1ccc(C(C)(C)C(C)(C)c2ccc(OC(C)=O)c(OC(C)=O)c2)cc1OC(C)=O`, the RA was 0.00023.

These compounds were tested against T2, Estrogen receptor (Bos taurus) (assay: Association constant for Estrogen receptor).
Assay type: protein assay
With `CCC(c1cccc(O)c1)C(CC)c1cccc(O)c1` (stereo not drawn) the Ka was 3.5e+08 M⁻¹. With `CC(C)(c1cc(O)cc(O)c1)C(C)(C)c1cc(O)cc(O)c1` the Ka was 290000 M⁻¹. `CC(=O)Oc1ccc(C(C)(C)C(C)(C)c2ccc(OC(C)=O)c(OC(C)=O)c2)cc1OC(C)=O` was tested, and the Ka was 1.5e+06 M⁻¹.

The compounds below were run against T1, Estrogen receptor (Mus musculus) (assay: Anti-uterotrophic effect in mice as uterus dry weight(mg) compared to body weight(g) at 25 ug/day dose).
Assay type: functional, tissue-based
Procedure, shortened: as §1
`CC(=O)Oc1ccc(C(C)(C)C(C)(C)c2ccc(OC(C)=O)c(OC(C)=O)c2)cc1OC(C)=O` was tested, and the Effect was 37.8.

What follows are compounds tested against T1, Estrogen receptor (Mus musculus) (assay: Uterotrophic effect in mice as uterus dry weight(mg) compared to body weight(g) at 2.5 ug/day dose).
Assay type: functional, tissue-based
Procedure, shortened: as §1
In the case of `CC(=O)Oc1ccc(C(C)(C)C(C)(C)c2ccc(OC(C)=O)c(OC(C)=O)c2)cc1OC(C)=O`, the Effect is reported as 13.8.

Each compound was assayed against T1, Estrogen receptor (Mus musculus) (assay: Uterotrophic effect in mice as uterus dry weight(mg) compared to body weight(g) at 10 ug/day dose).
Assay type: functional, tissue-based
Procedure, shortened: as §1
In the case of `CC(=O)Oc1ccc(C(C)(C)C(C)(C)c2ccc(OC(C)=O)c(OC(C)=O)c2)cc1OC(C)=O`, the Effect is reported as 13.8.

Species on record: Mus musculus
Test: Inhibition of estrone-stimulated uterine growth in mice at 2.5 ug
In the case of `CC(=O)Oc1ccc(C(C)(C)C(C)(C)c2ccc(OC(C)=O)c(OC(C)=O)c2)cc1OC(C)=O`, the Inhibition is reported as 18.3%.

Each compound was assayed against T1, Estrogen receptor (Mus musculus) (assay: Uterotrophic effect in mice as uterus dry weight(mg) compared to body weight(g) at 25 ug/day dose).
Assay type: functional, tissue-based
Procedure, shortened: as §1
Compound `CC(C)(c1cc(O)cc(O)c1)C(C)(C)c1cc(O)cc(O)c1` has an Effect of 9.4.

The compounds below were run against T1, Estrogen receptor (Mus musculus) (assay: Anti-uterotrophic effect in mice as uterus dry weight(mg) compared to body weight(g) at 0 ug/day dose).
Assay type: functional, tissue-based
Procedure, shortened: as §1
With `CC(C)(c1cc(O)cc(O)c1)C(C)(C)c1cc(O)cc(O)c1` the Effect was 11.3. `CC(=O)Oc1ccc(C(C)(C)C(C)(C)c2ccc(OC(C)=O)c(OC(C)=O)c2)cc1OC(C)=O` showed an Effect of 12.6.

The compounds below were run against T1, Estrogen receptor (Mus musculus) (assay: Uterotrophic effect in mice as uterus dry weight(mg) compared to body weight(g) at 5 ug/day dose).
Assay type: functional, tissue-based
Procedure, shortened: as §1
Work on `CC(C)(c1cc(O)cc(O)c1)C(C)(C)c1cc(O)cc(O)c1` yielded an Effect of 9.

Each compound was assayed against T1, Estrogen receptor (Mus musculus) (assay: Anti-uterotrophic effect in mice as uterus dry weight(mg) compared to body weight(g) at 2.5 ug/day dose).
Assay type: functional, tissue-based
Procedure, shortened: as §1
With `CC(=O)Oc1ccc(C(C)(C)C(C)(C)c2ccc(OC(C)=O)c(OC(C)=O)c2)cc1OC(C)=O` the Effect was 36.4.

The compounds below were run against T1, Estrogen receptor (Mus musculus) (assay: Uterotrophic effect in mice as uterus dry weight(mg) compared to body weight(g) at 0 ug/day dose).
Assay type: functional, tissue-based
Procedure, shortened: as §1
`CC(C)(c1cc(O)cc(O)c1)C(C)(C)c1cc(O)cc(O)c1` was tested, and the Effect was 9.6. In the case of `CC(=O)Oc1ccc(C(C)(C)C(C)(C)c2ccc(OC(C)=O)c(OC(C)=O)c2)cc1OC(C)=O`, the Effect is reported as 11.4.

Each compound was assayed against T1, Estrogen receptor (Mus musculus) (assay: Uterotrophic effect in mice as uterus dry weight(mg) compared to body weight(g) at 50 ug/day dose).
Assay type: functional, tissue-based
Procedure, shortened: as §1
`CC(=O)Oc1ccc(C(C)(C)C(C)(C)c2ccc(OC(C)=O)c(OC(C)=O)c2)cc1OC(C)=O` showed an Effect of 13.6.

These compounds were tested against T1, Estrogen receptor (Mus musculus) (assay: Anti-uterotrophic effect in mice as uterus dry weight(mg) compared to body weight(g) at 100 ug/day dose).
Assay type: functional, tissue-based
Procedure, shortened: as §1
`CC(C)(c1cc(O)cc(O)c1)C(C)(C)c1cc(O)cc(O)c1` gave an Effect of 40.4. `CC(=O)Oc1ccc(C(C)(C)C(C)(C)c2ccc(OC(C)=O)c(OC(C)=O)c2)cc1OC(C)=O` was tested, and the Effect was 41.6.

The compounds below were run against T1, Estrogen receptor (Mus musculus) (assay: Anti-uterotrophic effect in mice as uterus dry weight(mg) compared to body weight(g) at 500 ug/day dose).
Assay type: functional, tissue-based
Procedure, shortened: as §1
Work on `CC(C)(c1cc(O)cc(O)c1)C(C)(C)c1cc(O)cc(O)c1` yielded an Effect of 38.9.
